# Data taken from ChEMBL document CHEMBL1125378, “alpha-Methyl polyamines: metabolically stable spermidine and spermine mimics capable of supporting growth in cells depleted of polyamines” (J Med Chem, 1992).
# Several values for one entry are separate records, joined by “and”; a condition that tells them apart may be missing. Identical values can stand only once.
# Columns and labels:
# HT-29 [1] = assay: Compound level in 72 hr DFMO (5 mM)-treated HT-29 cells after exposure to 10 uM spermidine; type: functional, cell-based; settings: Homo sapiens
# In short: (§1)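 HT29 cells pretreated with 5 mM DFMO for 120 h, then polyamine added and culture continued with DFMO for 72 h (experiment A); refed at 96 h. Cellular polyamine content given as nmol/mg protein (detection limit 0.2). SD from at least four separate experiments.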
# L1210 [2] = assay: Compound level in L1210 cells after 72 h; type: functional, cell-based; settings: Mus musculus
# In short: (§2)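 L1210 cells held in 5 mM DFMO for 72 h before polyamine addition and through a further 72 h, refed at 72 h; controls without DFMO cultured 72 h in total. Intracellular polyamines reported as nmol/mg protein (detection limit 0.2). Mean ± SD from at least four separate experiments.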
# HT-29 [3] = assay: Compound level in 72 h DFMO (5 mM)-treated HT-29 cells after exposure to 25 uM spermidine; type: functional, cell-based; settings: Homo sapiens
# SV3T3 [4] = assay: Compound level in DFMO-treated SV3T3 cells at 0 h; type: functional, cell-based; settings: Mus musculus
# In short: (§3)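 SV-3T3 fibroblasts (experiment A) held in 5 mM DFMO for 72 h before polyamine addition and throughout a further 72 h. Intracellular polyamines expressed as nmol/mg protein (detection limit 0.05). SD from at least four separate experiments, or duplicate where no SD is given.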
# SV3T3 [5] = assay: Compound level in SV3T3 cells after 96 hr; type: functional, cell-based; settings: Mus musculus
# HT-29 [6] = assay: Compound level in 96 hr DFMO (5 mM)-treated HT-29 cells after exposure to 10 uM spermine; type: functional, cell-based; settings: Homo sapiens
# SV3T3 [7] = assay: Compound level in 96 hr DFMO (5 mM)-treated SV3T3 cells after exposure to 10 uM spermine; type: functional, cell-based; settings: Mus musculus
# L1210 [8] = assay: Compound level in DFMO-treated L1210 cells at 0 h; type: functional, cell-based; settings: Mus musculus; in short: as §2
# SV3T3 [9] = assay: Compound level in 96 hr DFMO (5 mM)-treated SV3T3 cells after exposure to 25 uM spermine; type: functional, cell-based; settings: Mus musculus
# HT-29 [10] = assay: Compound level in HT-29 cells after 96 h; type: functional, cell-based; settings: Homo sapiens
# In short: (§4)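 HT29 experiment B: 5 mM DFMO for 120 h before addition and throughout a further 96 h; refed at 96 h. Cells without DFMO cultured 96 h in total. Polyamines measured as nmol/mg protein (detection limit 0.2). SD from at least four separate experiments.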
# HT-29 [11] = assay: Compound level in 72 hr DFMO (5 mM)-treated HT-29 cells after exposure to 25 uM 1-methylspermine; type: functional, cell-based; settings: Homo sapiens; in short: as §1
# L1210 [12] = assay: Compound level in 72 hr DFMO (5 mM)-treated L1210 cells after exposure to 10 uM 1,12-dimethylspermine; type: functional, cell-based; settings: Mus musculus; in short: as §2
# HT-29 [13] = assay: Compound level in 72 hr DFMO (5 mM)-treated HT-29 cells after exposure to 10 uM spermine; type: functional, cell-based; settings: Homo sapiens; in short: as §1
# [14] = Retention time was determined; type: ADME
# L1210 [15] = assay: Compound level in 72 hr DFMO (5 mM)-treated L1210 cells after exposure to 10 uM spermidine; type: functional, cell-based; settings: Mus musculus; in short: as §2
# SV3T3 [16] = assay: Compound level in 72 hr DFMO (5 mM)-treated SV3T3 cells after exposure to 10 uM spermine; type: functional, cell-based; settings: Mus musculus; in short: as §3
# L1210 [17] = assay: Compound level in 72 h DFMO (5 mM)-treated L1210 cells after exposure to 10 uM spermine; type: functional, cell-based; settings: Mus musculus; in short: as §2
# HT-29 [18] = assay: Compound level in 72 hr DFMO (5 mM)-treated HT-29 cells after exposure to 10 uM 1-methylspermine; type: functional, cell-based; settings: Homo sapiens; in short: as §1
# SV3T3 [19] = assay: Compound level in 72 hr DFMO (5 mM)-treated SV3T3 cells after exposure to 10 uM spermidine; type: functional, cell-based; settings: Mus musculus; in short: as §3
# Homo sapiens = species: Homo sapiens; assay: Compound level in DFMO-treated HT-29 cells after 96 h; type: functional, cell-based; in short: as §4
# HT-29 [20] = assay: Compound level in 72 hr DFMO (5 mM)-treated HT-29 cells after exposure to 15 uM spermine; type: functional, cell-based; settings: Homo sapiens; in short: as §1
# HT-29 [21] = assay: Compound level in DFMO-treated HT-29 cells after 72 h; type: functional, cell-based; settings: Homo sapiens; in short: as §1
# HT-29 [22] = assay: Compound level in HT-29 cells after 72 h; type: functional, cell-based; settings: Homo sapiens
# HT-29 [23] = assay: Compound level in 72 hr DFMO (5 mM)-treated HT-29 cells after exposure to 10 uM 1-methylspermidine; type: functional, cell-based; settings: Homo sapiens; in short: as §1
# L1210 [24] = assay: Compound level in 72 hr DFMO (5 mM)-treated L1210 cells after exposure to 10 uM 1-methylspermine; type: functional, cell-based; settings: Mus musculus; in short: as §2
# SV3T3 [25] = settings: Mus musculus
# SV3T3 [26] = assay: Compound level in 72 h DFMO (5 mM)-treated SV3T3 cells after exposure to 10 uM 1-methylspermidine; type: functional, cell-based; settings: Mus musculus; in short: as §3
# HT-29 [27] = assay: Compound level in DFMO-treated HT-29 cells at 0 h; type: functional, cell-based; settings: Homo sapiens
# HT-29 [28] = assay: Compound level in 72 hr DFMO (5 mM)-treated HT-29 cells after exposure to 25 uM 1-methylspermidine; type: functional, cell-based; settings: Homo sapiens; in short: as §1
# SV3T3 [29] = assay: Compound level in 72 hr DFMO (5 mM)-treated SV3T3 cells after exposure to 1 uM 1,12-dimethylspermine; settings: Mus musculus
# SV3T3 [30] = assay: Compound level in 72 hr DFMO (5 mM)-treated SV3T3 cells after exposure to 25 uM 1-methylspermidine; type: functional, cell-based; settings: Mus musculus; in short: as §3
# SV3T3 [31] = assay: Compound level in 96 hr DFMO (5 mM)-treated SV3T3 cells after exposure to 10 uM 1,12-dimethylspermine; type: functional, cell-based; settings: Mus musculus
# SV3T3 [32] = settings: Mus musculus; remark: listed apart in the source
# L1210 [33] = settings: Mus musculus
# HT-29 [34] = assay: Compound level in 72 hr DFMO (5 mM)-treated HT-29 cells after exposure to 10 uM 1,12-dimethylspermine; type: functional, cell-based; settings: Homo sapiens, in the assay text read “120 hr” for “72 hr”; in short: as §4
# SV3T3 [35] = settings: Mus musculus; remark: listed apart in the source
# SV3T3 [36] = assay: Compound level in 72 hr DFMO (5 mM)-treated SV3T3 cells after exposure to 10 uM 1-methylspermine; type: functional, cell-based; settings: Mus musculus; in short: as §3
# SV3T3 [37] = assay: Compound level in 72 hr DFMO (5 mM)-treated SV3T3 cells after exposure to 25 uM 1-methylspermine; type: functional, cell-based; settings: Mus musculus; in short: as §3
# SV3T3 [38] = assay: Compound level in 72 hr DFMO (5 mM)-treated SV3T3 cells after exposure to 1 uM 1-methylspermidine; type: functional, cell-based; settings: Mus musculus; in short: as §3
# SV3T3 [39] = settings: Mus musculus; remark: listed apart in the source
# SV3T3 [40] = assay: Compound level in 72 hr DFMO (5 mM)-treated SV3T3 cells after exposure to 1 uM 1-methylspermine; type: functional, cell-based; settings: Mus musculus; in short: as §3
# HT-29 [41] = assay: Compound level in 72 hr DFMO (5 mM)-treated HT-29 cells after exposure to 25 uM 1,12-dimethylspermine; type: functional, cell-based; settings: Homo sapiens, in the assay text read “120 hr” for “72 hr”; in short: as §4
# SV3T3 [42] = assay: Compound level in 96 hr DFMO (5 mM)-treated SV3T3 cells after exposure to 25 uM 1,12-dimethylspermine; type: functional, cell-based; settings: Mus musculus
# L1210 [43] = assay: Compound level in 72 hr DFMO (5 mM)-treated L1210 cells after exposure to 10 uM 1-methylspermidine; type: functional, cell-based; settings: Mus musculus; in short: as §2
smiles,measurement,setting,value
NCCCCNCCCN [SPERMIDINE],Level (nM (mg of protein)-1),HT-29 [1],23.6
same,Level (nM (mg of protein)-1),L1210 [2],41
same,Level (nM (mg of protein)-1),HT-29 [3],25.1
same,Level (nM (mg of protein)-1),SV3T3 [4],0.3
same,Level (nM (mg of protein)-1),SV3T3 [5],26.4
same,Level (nM (mg of protein)-1),HT-29 [6],4.4
same,Level (nM (mg of protein)-1),SV3T3 [7],11.5
same,Level (nM (mg of protein)-1),L1210 [8],1
same,Level (nM (mg of protein)-1),SV3T3 [9],3.1
same,Level (nM (mg of protein)-1),HT-29 [10],13.4
same,Level (nM (mg of protein)-1),HT-29 [11],0.3
same,Level (nM (mg of protein)-1),L1210 [12],0.2
same,Level (nM (mg of protein)-1),HT-29 [13],7.9
same,tR,[14],33.9 min
same,Level (nM (mg of protein)-1),L1210 [15],38
same,Level (nM (mg of protein)-1),SV3T3 [16],2.6
same,Level (nM (mg of protein)-1),L1210 [17],6.4
same,Level (nM (mg of protein)-1),HT-29 [18],0.4
same,Level (nM (mg of protein)-1),SV3T3 [19],8.7
same,Level (nM (mg of protein)-1),Homo sapiens,0.4
same,Level (nM (mg of protein)-1),HT-29 [20],4.8
same,Level (nM (mg of protein)-1),HT-29 [21],0.7
same,Level (nM (mg of protein)-1),HT-29 [22],9.8
NCCCNCCCCNCCCN [SPERMINE],Level (nM (mg of protein)-1),HT-29 [23],1.1
same,Level (nM (mg of protein)-1),HT-29 [1],10.3
same,Level (nM (mg of protein)-1),L1210 [2],9.1
same,Level (nM (mg of protein)-1),HT-29 [3],9
same,Level (nM (mg of protein)-1),SV3T3 [4],9.3 and 7.8
same,Level (nM (mg of protein)-1),SV3T3 [5],7.1
same,Level (nM (mg of protein)-1),L1210 [24],1.7
same,Level (nM (mg of protein)-1),SV3T3 [25],13.5
same,Level (nM (mg of protein)-1),HT-29 [6],21.5
same,Level (nM (mg of protein)-1),SV3T3 [26],0.4
same,Level (nM (mg of protein)-1),SV3T3 [7],24.5
same,Level (nM (mg of protein)-1),HT-29 [27],5.4 and 7.1
same,Level (nM (mg of protein)-1),L1210 [8],13.4
same,Level (nM (mg of protein)-1),SV3T3 [9],31.5
same,Level (nM (mg of protein)-1),HT-29 [28],1.2
same,Level (nM (mg of protein)-1),SV3T3 [29],7.8
same,Level (nM (mg of protein)-1),SV3T3 [30],0.3
same,Level (nM (mg of protein)-1),SV3T3 [31],3.3
same,Level (nM (mg of protein)-1),HT-29 [10],17.8
same,Level (nM (mg of protein)-1),SV3T3 [32],7.7
same,Level (nM (mg of protein)-1),HT-29 [11],0.8
same,Level (nM (mg of protein)-1),L1210 [12],3.2
same,Level (nM (mg of protein)-1),HT-29 [13],21.5
same,Level (nM (mg of protein)-1),L1210 [33],7.3
same,tR,[14],40 min
same,Level (nM (mg of protein)-1),L1210 [15],16.3
same,Level (nM (mg of protein)-1),SV3T3 [16],20.6
same,Level (nM (mg of protein)-1),HT-29 [34],0.9
same,Level (nM (mg of protein)-1),L1210 [17],35.6
same,Level (nM (mg of protein)-1),HT-29 [18],0.7
same,Level (nM (mg of protein)-1),SV3T3 [35],14.3
same,Level (nM (mg of protein)-1),SV3T3 [19],9.5
same,Level (nM (mg of protein)-1),Homo sapiens,4.4
same,Level (nM (mg of protein)-1),SV3T3 [36],0.3
same,Level (nM (mg of protein)-1),SV3T3 [37],0.8
same,Level (nM (mg of protein)-1),SV3T3 [38],3.8
same,Level (nM (mg of protein)-1),HT-29 [20],21.7
same,Level (nM (mg of protein)-1),SV3T3 [39],11.5
same,Level (nM (mg of protein)-1),SV3T3 [40],3.5
same,Level (nM (mg of protein)-1),HT-29 [41],0.7
same,Level (nM (mg of protein)-1),HT-29 [21],3.8
same,Level (nM (mg of protein)-1),HT-29 [22],10.5
same,Level (nM (mg of protein)-1),SV3T3 [42],1
same,Level (nM (mg of protein)-1),L1210 [43],1.1
